Measured values published in ChEMBL document CHEMBL3112482, “Nonclassical antifolates, part 5. Benzodiazepine analogs as a new class of DHFR inhibitors: synthesis, antitumor testing and molecular modeling study” (Eur J Med Chem, 2014).

Assays:
SK-MEL-5 = test: Growth inhibition of human SK-MEL-5 cells at 10 uM after 48 hrs; format: functional; conditions: SK-MEL-5, 48 h, read-out: GI
In short: (§1)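 NCI 60-cell-line disease-oriented human tumor panel, single-dose primary screen at 10 µM. Data given as mean-graph percent growth of treated cells, reported as percent growth inhibition (GI %).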

SW-620 = test: Growth inhibition of human SW620 cells at 10 uM after 48 hrs; format: functional; conditions: SW-620, 48 h, read-out: GI; in short: as §1
[1] = Growth inhibition of human HCC2998 cells at 10 uM after 48 hrs; format: functional; conditions: HCC 2998, 48 h, read-out: GI
In short: (§2)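 Single-dose primary screen in the NCI 60 human tumour cell line panel, run at the NCI facility. The panel covers nine subpanels: leukaemia, non-small cell lung, colon, CNS, melanoma, ovarian, renal, prostate and breast. Read-out was percent growth of treated cells, shown as a mean graph and reported as percent growth inhibition.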

SK-OV-3 = test: Growth inhibition of human SKOV3 cells at 10 uM after 48 hrs; format: functional; conditions: SK-OV-3, 48 h, read-out: GI; in short: as §1
SNB-19 = test: Growth inhibition of human SNB19 cells at 10 uM after 48 hrs; format: functional; conditions: SNB-19, 48 h, read-out: GI; in short: as §1
NCI-H23 = test: Growth inhibition of human NCI-H23 cells at 10 uM after 48 hrs; format: functional; conditions: NCI-H23, 48 h, read-out: GI; in short: as §2
CCRF-CEM = test: Growth inhibition of human CCRF-CEM cells at 10 uM after 48 hrs; format: functional; conditions: read-out: GI; in short: as §2
IGROV-1 = test: Growth inhibition of human IGROV1 cells at 10 uM after 48 hrs; format: functional; conditions: IGROV-1, 48 h, read-out: GI; in short: as §2
NCI-H322M = test: Growth inhibition of human NCI-H322M cells at 10 uM after 48 hrs; format: functional; conditions: read-out: GI; in short: as §2
[2] = Growth inhibition of human OVCAR4 cells at 10 uM after 48 hrs; format: functional; conditions: OVCAR-4, 48 h, read-out: GI; in short: as §2
SK-MEL-28 = test: Growth inhibition of human SK-MEL-28 cells at 10 uM after 48 hrs; format: functional; conditions: SK-MEL-28, 48 h, read-out: GI; in short: as §1
Dihydrofolate reductase = biological target: T1, Dihydrofolate reductase (Bos taurus, UniProt P00376); test: Inhibition of bovine liver DHFR measured for every 1 min of 10 mins
T1 sequence (P00376 whole entry): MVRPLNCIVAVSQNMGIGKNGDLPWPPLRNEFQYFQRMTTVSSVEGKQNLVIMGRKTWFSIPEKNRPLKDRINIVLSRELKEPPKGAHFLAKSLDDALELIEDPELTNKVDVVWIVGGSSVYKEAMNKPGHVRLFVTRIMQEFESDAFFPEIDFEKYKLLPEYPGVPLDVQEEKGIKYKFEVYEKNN

[3] = Cytotoxicity against human leukemia cells at 10 uM after 48 hrs; format: functional; conditions: Leukemia cell
[4] = Growth inhibition of human UACC257 cells at 10 uM after 48 hrs; format: functional; conditions: UACC-257, 48 h, read-out: GI; in short: as §1
[5] = Growth inhibition of human NCI-ADR-RES cells at 10 uM after 48 hrs; format: functional; conditions: read-out: GI; in short: as §2
[6] = Growth inhibition of human RXF393 cells at 10 uM after 48 hrs; format: functional; conditions: RXF 393, 48 h, read-out: GI; in short: as §2
[7] = Growth inhibition of human Hs 578T cells at 10 uM after 48 hrs; format: functional; conditions: read-out: GI; in short: as §2
MDA-MB-231 = test: Growth inhibition of human MDA-MB-231 cells at 10 uM after 48 hrs; format: functional; conditions: MDA-MB-231, 48 h, read-out: GI; in short: as §2
[8] = Growth inhibition of human EKVX cells at 10 uM after 48 hrs; format: functional; conditions: read-out: GI; in short: as §2
SF-268 = test: Growth inhibition of human SF268 cells at 10 uM after 48 hrs; format: functional; conditions: SF-268, 48 h, read-out: GI; in short: as §1
K562 = test: Growth inhibition of human K562 cells at 10 uM after 48 hrs; format: functional; conditions: K562, 48 h, read-out: GI; in short: as §2
A498 = test: Growth inhibition of human A498 cells at 10 uM after 48 hrs; format: functional; conditions: A498, 48 h, read-out: GI; in short: as §2
TK-10 = test: Growth inhibition of human TK10 cells at 10 uM after 48 hrs; format: functional; conditions: TK-10, 48 h, read-out: GI; in short: as §1
DU-145 = test: Growth inhibition of human DU145 cells at 10 uM after 48 hrs; format: functional; conditions: DU-145, 48 h, read-out: GI; in short: as §2
SR = test: Growth inhibition of human SR cells at 10 uM after 48 hrs; format: functional; conditions: read-out: GI; in short: as §1
MCF7 = test: Growth inhibition of human MCF7 cells at 10 uM after 48 hrs; format: functional; conditions: MCF7, 48 h, read-out: GI; in short: as §2
[9] = Growth inhibition of human UO31 cells at 10 uM after 48 hrs; format: functional; conditions: UO-31, 48 h, read-out: GI; in short: as §1
HL-60(TB) = test: Growth inhibition of human HL-60(TB) cells at 10 uM after 48 hrs; format: functional; conditions: HL-60, 48 h, read-out: GI
In short: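 NCI 60-cell-line human tumour panel covering nine subpanels (leukaemia, non-small cell lung, colon, CNS, melanoma, ovarian, renal, prostate, breast), run at the NCI facility. Primary screen tested a single dose of each compound. Read-out was percent growth of treated cells versus untreated cells, reported from the mean graph as percentage growth inhibition.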

ACHN = test: Growth inhibition of human ACHN cells at 10 uM after 48 hrs; format: functional; conditions: read-out: GI; in short: as §2
[10] = Growth inhibition of human HOP92 cells at 10 uM after 48 hrs; format: functional; conditions: HOP-92, 48 h, read-out: GI; in short: as §2
[11] = Growth inhibition of human OVCAR5 cells at 10 uM after 48 hrs; format: functional; conditions: OVCAR-5, 48 h, read-out: GI; in short: as §2
T47D = test: Growth inhibition of human T47D cells at 10 uM after 48 hrs; format: functional; conditions: read-out: GI; in short: as §1
CAKI-1 = test: Growth inhibition of human CAKI-1 cells at 10 uM after 48 hrs; format: functional; conditions: CAKI-1, 48 h, read-out: GI; in short: as §2
PC-3 = test: Growth inhibition of human PC3 cells at 10 uM after 48 hrs; format: functional; conditions: PC-3, 48 h, read-out: GI; in short: as §2
SNB-75 = test: Growth inhibition of human SNB75 cells at 10 uM after 48 hrs; format: functional; conditions: SNB-75, 48 h, read-out: GI; in short: as §1
NCI-H460 = test: Growth inhibition of human NCI-H460 cells at 10 uM after 48 hrs; format: functional; conditions: NCI-H460, 48 h, read-out: GI; in short: as §2
[12] = Growth inhibition of human SF539 cells at 10 uM after 48 hrs; format: functional; conditions: SF-539, 48 h, read-out: GI; in short: as §1
786-0 = test: Growth inhibition of human 786-0 cells at 10 uM after 48 hrs; format: functional; conditions: 786-0, 48 h, read-out: GI; in short: as §2
KM12 = test: Growth inhibition of human KM12 cells at 10 uM after 48 hrs; format: functional; conditions: KM12, 48 h, read-out: GI; in short: as §2

COc1ccc(/C=C2\CCCc3c2nc(N)nc3-c2ccc(OC)c(OC)c2)cc1OC
inhibition of growth at 10 µM (SK-MEL-5): 60.3% | inhibition of growth at 10 µM (SW-620): 59.3% | inhibition of growth at 10 µM [1]: < 30% | inhibition of growth at 10 µM (SK-OV-3): 55.9% | inhibition of growth at 10 µM (SNB-19): < 30% | inhibition of growth at 10 µM (NCI-H23): 50.7% | inhibition of growth at 10 µM (CCRF-CEM): 84.7% | inhibition of growth at 10 µM (IGROV-1): 42.9% | inhibition of growth at 10 µM (NCI-H322M): < 30% | inhibition of growth at 10 µM [2]: 46.7% | inhibition of growth at 10 µM (SK-MEL-28): 34.7% | IC50 (Dihydrofolate reductase): 14 µM | GI50 [3]: 2.1 µM | LC50 [3]: > 100 µM | TGI [3]: 65.1 µM | inhibition of growth at 10 µM [4]: 53.8% | inhibition of growth at 10 µM [5]: 74.9% | inhibition of growth at 10 µM [6]: 79.1% | inhibition of growth at 10 µM [7]: < 30% | inhibition of growth at 10 µM (MDA-MB-231): < 30% | inhibition of growth at 10 µM [8]: < 30% | inhibition of growth at 10 µM (SF-268): 36.2% | inhibition of growth at 10 µM (K562): 44% | inhibition of growth at 10 µM (A498): < 30% | inhibition of growth at 10 µM (TK-10): < 30% | inhibition of growth at 10 µM (DU-145): < 30% | inhibition of growth at 10 µM (SR): 71.9% | inhibition of growth at 10 µM (MCF7): 72.4% | inhibition of growth at 10 µM [9]: 37.1% | inhibition of growth at 10 µM (HL-60(TB)): 57.7% | inhibition of growth at 10 µM (ACHN): 72.7% | inhibition of growth at 10 µM [10]: < 30% | inhibition of growth at 10 µM [11]: < 30% | inhibition of growth at 10 µM (T47D): < 30% | inhibition of growth at 10 µM (CAKI-1): 44.2% | inhibition of growth at 10 µM (PC-3): 38.5% | inhibition of growth at 10 µM (SNB-75): 36.1% | inhibition of growth at 10 µM (NCI-H460): 35.4% | inhibition of growth at 10 µM [12]: < 30% | inhibition of growth at 10 µM (786-0): < 30% | inhibition of growth at 10 µM (KM12): 67.9%

COc1cc(/C=C2\CCCc3c2nc(C)nc3-c2cc(OC)c(OC)c(OC)c2)cc(OC)c1OC
inhibition of growth at 10 µM (SK-MEL-5): 80.9% | inhibition of growth at 10 µM [1]: 88.1% | inhibition of growth at 10 µM (SK-OV-3): 56.1% | inhibition of growth at 10 µM (SNB-19): 38.8% | inhibition of growth at 10 µM (NCI-H23): 66.1% | inhibition of growth at 10 µM (IGROV-1): 69.3% | inhibition of growth at 10 µM (NCI-H322M): 58.9% | inhibition of growth at 10 µM [2]: 57.8% | inhibition of growth at 10 µM (SK-MEL-28): 68.1% | IC50 (Dihydrofolate reductase): 0.5 µM | GI50 [3]: 1.1 µM | LC50 [3]: > 100 µM | TGI [3]: 62.5 µM | inhibition of growth at 10 µM [4]: 56.2% | inhibition of growth at 10 µM [5]: 85.6% | inhibition of growth at 10 µM [6]: 77.4% | inhibition of growth at 10 µM [7]: 51.4% | inhibition of growth at 10 µM (MDA-MB-231): 86.9% | inhibition of growth at 10 µM [8]: < 30% | inhibition of growth at 10 µM (SF-268): 78.8% | inhibition of growth at 10 µM (K562): 88.9% | inhibition of growth at 10 µM (A498): 83.7% | inhibition of growth at 10 µM (TK-10): 55.5% | inhibition of growth at 10 µM (DU-145): 95.1% | inhibition of growth at 10 µM (SR): < 30% | inhibition of growth at 10 µM (MCF7): 77% | inhibition of growth at 10 µM [9]: 48.9% | inhibition of growth at 10 µM (ACHN): 87.5% | inhibition of growth at 10 µM [10]: < 30% | inhibition of growth at 10 µM [11]: 89.2% | inhibition of growth at 10 µM (T47D): < 30% | inhibition of growth at 10 µM (CAKI-1): 88.6% | inhibition of growth at 10 µM (PC-3): 57.4% | inhibition of growth at 10 µM (SNB-75): 78.1% | inhibition of growth at 10 µM [12]: 86.5% | inhibition of growth at 10 µM (786-0): 82% | inhibition of growth at 10 µM (KM12): 97.1%
